25 compounds from ChEMBL document CHEMBL5260822, “Structure-based design and synthesis of 2,4-diaminopyrimidines as EGFR L858R/T790M selective inhibitors for NSCLC” (Eur J Med Chem, 2017) can be followed below.

The IC50 is the concentration that inhibits the measured activity by half.

SMILES strings stand for the structures. Some results are limits rather than exact numbers.

In assay [1] the target is Epidermal growth factor receptor (Homo sapiens, UniProt P00533, T790M). The assay is described as follows: Inhibition of EGFR T790M mutant (unknown origin) expressed in baculovirus expression system by ELISA. (In an ELISA, binding on a coated surface is turned into a signal by an enzyme label.)
Sequence of Epidermal growth factor receptor (Homo sapiens, UniProt P00533, T790M) (P00533 25-1210 T790M limits assumed): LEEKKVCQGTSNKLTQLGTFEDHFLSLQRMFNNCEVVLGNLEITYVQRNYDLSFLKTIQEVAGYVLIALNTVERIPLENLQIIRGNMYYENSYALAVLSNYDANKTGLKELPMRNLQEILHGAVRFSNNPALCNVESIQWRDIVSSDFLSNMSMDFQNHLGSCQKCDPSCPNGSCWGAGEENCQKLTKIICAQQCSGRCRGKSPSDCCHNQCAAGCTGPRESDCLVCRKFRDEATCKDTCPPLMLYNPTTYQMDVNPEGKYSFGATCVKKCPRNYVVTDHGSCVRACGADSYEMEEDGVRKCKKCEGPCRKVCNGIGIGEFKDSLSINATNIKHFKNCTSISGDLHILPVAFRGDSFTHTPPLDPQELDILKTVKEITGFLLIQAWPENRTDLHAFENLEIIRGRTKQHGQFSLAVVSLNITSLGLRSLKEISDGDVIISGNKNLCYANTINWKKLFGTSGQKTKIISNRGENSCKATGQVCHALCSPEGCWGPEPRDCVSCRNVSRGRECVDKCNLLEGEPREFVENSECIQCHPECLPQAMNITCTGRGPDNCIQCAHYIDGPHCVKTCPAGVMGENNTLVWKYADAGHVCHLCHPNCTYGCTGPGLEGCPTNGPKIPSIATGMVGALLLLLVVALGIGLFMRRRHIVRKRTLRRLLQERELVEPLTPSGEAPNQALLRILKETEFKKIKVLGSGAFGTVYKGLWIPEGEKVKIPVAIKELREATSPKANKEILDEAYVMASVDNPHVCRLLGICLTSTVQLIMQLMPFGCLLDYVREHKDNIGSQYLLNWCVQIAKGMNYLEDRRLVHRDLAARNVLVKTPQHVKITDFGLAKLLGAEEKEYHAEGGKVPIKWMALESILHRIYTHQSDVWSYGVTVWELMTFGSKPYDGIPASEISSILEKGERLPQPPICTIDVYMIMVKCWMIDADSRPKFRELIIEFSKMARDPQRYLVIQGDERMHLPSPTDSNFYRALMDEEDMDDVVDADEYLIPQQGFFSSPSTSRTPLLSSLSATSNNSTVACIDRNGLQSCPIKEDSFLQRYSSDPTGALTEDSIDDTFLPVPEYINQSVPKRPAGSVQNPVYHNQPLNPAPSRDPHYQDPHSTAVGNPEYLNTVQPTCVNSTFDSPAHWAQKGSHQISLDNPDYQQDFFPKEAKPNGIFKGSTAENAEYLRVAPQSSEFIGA
Assay [2] has as its target Epidermal growth factor receptor (Homo sapiens, UniProt P00533, L858R/T790M). The experiment in a line: Inhibition of EGFR L858R/T790M mutant (unknown origin) expressed in baculovirus expression system by ELISA.
Assay [3] concerns the target Epidermal growth factor receptor (Homo sapiens, UniProt P00533). The experiment in a line: Inhibition of wild type EGFR (unknown origin) expressed in baculovirus expression system by ELISA.
Assay [4] concerns A-431. The assay is described as follows: Antiproliferative activity against human A-431 cells harboring wild type EGFR assessed as inhibition of cell proliferation incubated for 72 hrs by sulforhodamine B colorimetric assay. It counts as functional, cell-based. Conditions: A-431, 72 h. Background: In SRB staining, fixed cells bind dye roughly in proportion to their protein.
Assay [5] relates to NCI-H1975. The experiment in a line: Antiproliferative activity against human NCI-H1975 cells harboring EGFR L858R/T790M double mutant assessed as inhibition of cell proliferation incubated for 72 hrs by sulforhodamine B colorimetric assay. Particulars: NCI-H1975, 72 h. It counts as functional, cell-based.
The species named for assay [6] is Homo sapiens. The assay is described as follows: Selectivity ratio, ratio of IC50 for inhibition of wild type EGFR (unknown origin) to IC50 for inhibition of EGFR L858R/T790M mutant (unknown origin). Put shortly:
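EGFR WT and L858R/T790M kinase domains expressed in a baculovirus system and purified on Ni-NTA. Kinase activity measured by ELISA-based EGFR tyrosine kinase assay; at least three independent determinations, mean ± SD.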

Sequence of Epidermal growth factor receptor (Homo sapiens, UniProt P00533) (P00533 whole entry): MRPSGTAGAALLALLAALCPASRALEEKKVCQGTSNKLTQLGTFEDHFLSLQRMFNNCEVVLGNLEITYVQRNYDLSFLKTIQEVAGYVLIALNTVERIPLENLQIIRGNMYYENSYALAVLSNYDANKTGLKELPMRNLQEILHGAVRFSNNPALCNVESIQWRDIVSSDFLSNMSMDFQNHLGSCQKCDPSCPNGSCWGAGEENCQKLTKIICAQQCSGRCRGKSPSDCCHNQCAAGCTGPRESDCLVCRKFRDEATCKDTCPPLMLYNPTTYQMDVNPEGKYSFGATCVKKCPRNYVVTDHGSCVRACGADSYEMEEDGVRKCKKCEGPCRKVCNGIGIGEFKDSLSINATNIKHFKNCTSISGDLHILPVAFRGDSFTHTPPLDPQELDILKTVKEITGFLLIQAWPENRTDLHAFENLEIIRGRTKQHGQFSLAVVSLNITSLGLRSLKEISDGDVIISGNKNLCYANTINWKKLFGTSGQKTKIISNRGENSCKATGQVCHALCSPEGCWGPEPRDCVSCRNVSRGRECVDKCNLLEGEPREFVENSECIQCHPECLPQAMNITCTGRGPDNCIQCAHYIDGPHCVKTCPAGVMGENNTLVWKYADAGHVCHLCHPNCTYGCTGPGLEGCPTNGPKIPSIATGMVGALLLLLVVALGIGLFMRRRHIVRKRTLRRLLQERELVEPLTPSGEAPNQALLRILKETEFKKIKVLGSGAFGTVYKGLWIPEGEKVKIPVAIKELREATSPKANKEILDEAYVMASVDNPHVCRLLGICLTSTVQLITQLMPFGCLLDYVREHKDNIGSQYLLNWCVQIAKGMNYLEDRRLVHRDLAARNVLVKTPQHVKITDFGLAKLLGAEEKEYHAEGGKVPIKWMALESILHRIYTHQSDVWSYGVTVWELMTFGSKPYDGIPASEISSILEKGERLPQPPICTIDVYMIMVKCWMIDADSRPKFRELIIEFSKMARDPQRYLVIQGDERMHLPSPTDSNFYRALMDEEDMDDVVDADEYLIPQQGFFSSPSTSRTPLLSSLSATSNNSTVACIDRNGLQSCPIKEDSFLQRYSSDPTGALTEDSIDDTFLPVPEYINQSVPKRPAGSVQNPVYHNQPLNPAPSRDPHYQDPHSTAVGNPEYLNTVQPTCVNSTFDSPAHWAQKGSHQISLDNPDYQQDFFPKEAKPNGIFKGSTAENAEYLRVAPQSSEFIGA
Sequence of Epidermal growth factor receptor (Homo sapiens, UniProt P00533, L858R/T790M) (P00533 25-1210 T790M/L858R limits assumed): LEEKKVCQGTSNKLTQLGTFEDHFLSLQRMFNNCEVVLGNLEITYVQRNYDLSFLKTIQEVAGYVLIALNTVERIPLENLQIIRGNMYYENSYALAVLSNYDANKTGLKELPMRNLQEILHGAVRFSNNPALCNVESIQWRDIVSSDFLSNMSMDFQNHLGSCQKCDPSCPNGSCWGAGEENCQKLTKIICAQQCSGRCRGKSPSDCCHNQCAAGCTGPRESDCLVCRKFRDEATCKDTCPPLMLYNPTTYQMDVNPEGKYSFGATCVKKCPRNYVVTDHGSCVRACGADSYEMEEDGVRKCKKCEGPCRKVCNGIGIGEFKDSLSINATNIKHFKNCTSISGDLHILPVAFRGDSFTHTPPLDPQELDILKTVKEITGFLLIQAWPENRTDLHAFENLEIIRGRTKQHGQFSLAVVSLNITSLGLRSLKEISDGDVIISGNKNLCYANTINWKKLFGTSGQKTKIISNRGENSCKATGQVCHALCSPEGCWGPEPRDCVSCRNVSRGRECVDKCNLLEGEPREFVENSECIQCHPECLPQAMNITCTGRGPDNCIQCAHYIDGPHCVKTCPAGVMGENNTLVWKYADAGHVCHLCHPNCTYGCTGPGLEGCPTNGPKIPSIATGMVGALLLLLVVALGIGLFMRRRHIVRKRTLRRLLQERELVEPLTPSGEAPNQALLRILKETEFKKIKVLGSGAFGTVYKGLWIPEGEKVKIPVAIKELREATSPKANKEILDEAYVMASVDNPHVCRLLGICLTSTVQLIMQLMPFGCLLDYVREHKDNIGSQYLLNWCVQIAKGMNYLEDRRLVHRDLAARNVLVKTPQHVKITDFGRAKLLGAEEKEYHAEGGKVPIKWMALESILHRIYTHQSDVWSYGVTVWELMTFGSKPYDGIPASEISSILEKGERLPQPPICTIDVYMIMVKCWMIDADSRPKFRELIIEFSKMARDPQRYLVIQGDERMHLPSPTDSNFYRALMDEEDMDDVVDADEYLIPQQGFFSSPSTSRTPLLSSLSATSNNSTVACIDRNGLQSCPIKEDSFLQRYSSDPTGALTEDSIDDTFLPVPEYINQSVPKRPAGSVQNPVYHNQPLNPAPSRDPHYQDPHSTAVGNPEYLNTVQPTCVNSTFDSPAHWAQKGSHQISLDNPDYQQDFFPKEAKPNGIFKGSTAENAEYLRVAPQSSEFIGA

On to `CN1CCN(c2ccc(Nc3ncc([N+](=O)[O-])c(Nc4ccc5[nH]ccc5c4)n3)cc2)CC1`, for which the figures for the IC50 in assay [1], in assay [2] and in assay [3] were greater than 1000 nM, 906 nM and greater than 1000 nM, respectively.

In the case of `C=CC(=O)Nc1cc(Nc2ncc(Br)c(Nc3ccc4cc[nH]c4c3)n2)ccc1N(C)CCN(C)C`, the IC50 in assay [4] was determined as 143 nM; in assay [2] it was 200 nM; in assay [5], 111 nM; in assay [3] it was 8.7 nM.

As for `CN1CCN(c2ccc(Nc3ncc(Br)c(Nc4ccc5cc[nH]c5c4)n3)cc2)CC1`, in assay [6], the Ratio IC50 worked out at 74. Further, the values for the IC50 in assay [2] and in assay [3] were 19 nM and 1400 nM, respectively.

Regarding `CN1CCN(c2ccc(Nc3ncc(Br)c(Nc4ccc5ncccc5c4)n3)cc2)CC1`, the IC50 in assay [2] was 7800 nM; in assay [3] it was greater than 10000 nM.

`COc1cnc(Nc2ccc(N3CCN(C)CC3)cc2)nc1Nc1ccc2[nH]ccc2c1`: the results for the IC50 in assay [1], in assay [2] and in assay [3] were 224 nM, 155 nM and greater than 1000 nM, respectively.

As to `CN1CCN(c2ccc(Nc3ncc(Cl)c(Nc4ccc5[nH]ccc5c4)n3)cc2)CC1`, the IC50 worked out at 105 nM in assay [1], 46 nM in assay [2] and 557 nM in assay [3].

Consider `CN1CCN(c2ccc(Nc3nccc(Nc4ccc5[nH]ccc5c4)n3)cc2)CC1`, for which the IC50 in assay [1] came to 100 nM; in assay [2] it was 220 nM; in assay [3], 49 nM.

With `CN1CCN(c2ccc(Nc3ncc(F)c(Nc4ccc5[nH]ccc5c4)n3)cc2)CC1`, the results for the IC50 in assay [1], in assay [2] and in assay [3] were 232 nM, 181 nM and greater than 1000 nM, respectively.

In the case of `CN1CCN(c2ccc(Nc3ncc(Br)c(Nc4ccc5[nH]c(Cc6cccc(F)c6)cc5c4)n3)cc2)CC1`, in assay [6], the Ratio IC50 stood at 7. In addition, the results for the IC50 in assay [2] and in assay [3] were 49 nM and 325 nM, respectively.

In the case of `C=CC(=O)Nc1cccc(Oc2nc(Nc3ccc(N4CCN(C)CC4)cc3OC)ncc2Cl)c1`, the IC50 in assay [4] is 1300 nM; in assay [5], 128 nM.

Consider `Cc1cnc(Nc2ccc(N3CCN(C)CC3)cc2)nc1Nc1ccc2[nH]ccc2c1`, for which the IC50 is 197 nM in assay [1], 171 nM in assay [2] and greater than 1000 nM in assay [3].

For `CN1CCN(c2ccc(Nc3ncc(Br)c(Nc4ccc5[nH]ncc5c4)n3)cc2)CC1`, in assay [6], the Ratio IC50 turned out to be 10. Moreover, the IC50 in assay [2] is 39 nM; in assay [3], 393 nM.

`CN1CCN(c2ccc(Nc3ncc(Br)c(Nc4ccc5nccnc5c4)n3)cc2)CC1`: the Ratio IC50 in assay [6] was determined as 2. Further, the results for the IC50 in assay [2] and in assay [3] were 236 nM and 408 nM, respectively.

For `C=CC(=O)Nc1cc(Nc2ncc(Br)c(Nc3ccc4c(c3)CCC4)n2)ccc1N(C)CCN(C)C`, the IC50 was 256 nM in assay [4], 0.6 nM in assay [2], 106 nM in assay [5] and 26.2 nM in assay [3].

In the case of `CC(=O)N1CCc2cc(Nc3nc(Nc4ccc(N5CCN(C)CC5)cc4)ncc3Br)ccc21`, the Ratio IC50 in assay [6] came out at 2. For the same compound, the IC50 worked out at 6000 nM in assay [2] and 14300 nM in assay [3].

`C=CC(=O)Nc1cc(Nc2ncc(Br)c(Nc3ccc4c(c3)CCC4)n2)ccc1N1CCN(C)CC1`: the IC50 in assay [4] was found to be 135 nM; in assay [2], 27.7 nM; in assay [5] it was 306 nM; in assay [3], 466 nM.

For `CN1CCN(c2ccc(Nc3ncc(Br)c(Nc4ccc5cn[nH]c5c4)n3)cc2)CC1`, in assay [6], the Ratio IC50 came out at 26. In addition, the IC50 in assay [2] turned out to be 43 nM; in assay [3] it was 1100 nM.

For the compound `C=CC(=O)Nc1cc(Nc2nccc(-c3cn(C)c4ccccc34)n2)c(OC)cc1N(C)CCN(C)C` [OSIMERTINIB], the values for the IC50 in assay [4] and in assay [5] were […] and […], respectively.

In the case of `CN1CCN(c2ccc(Nc3ncc(Br)c(Nc4ccc5c(c4)CCC5)n3)cc2)CC1`, the Ratio IC50 in assay [6] was 194. Further, the results for the IC50 in assay [2] and in assay [3] were 35 nM and 6800 nM, respectively.

In the case of `CN1CCN(c2ccc(Nc3ncc(Br)c(Nc4ccc5[nH]ccc5c4)n3)cc2)CC1`, the Ratio IC50 in assay [6] was determined as 23. The IC50 in assay [1] was 53 nM; in assay [2] it was 35 nM; in assay [3], greater than 1000 nM.

As for `C=CC(=O)Nc1cc(Nc2ncc(Br)c(Nc3ccc4cc[nH]c4c3)n2)ccc1N1CCN(C)CC1`, the IC50 in assay [4] worked out at 108 nM; in assay [2] it was 16.4 nM; in assay [5], 451 nM; in assay [3] it was 234 nM.

Consider `CC(=O)N1CCc2ccc(Nc3nc(Nc4ccc(N5CCN(C)CC5)cc4)ncc3Br)cc21`, for which the IC50 in assay [2] worked out at 8600 nM; in assay [3], 5700 nM.

Take `CN1CCN(c2ccc(Nc3ncc(C(F)(F)F)c(Nc4ccc5[nH]ccc5c4)n3)cc2)CC1`: the IC50 in assay [1] is 102 nM; in assay [2], 121 nM; in assay [3] it was greater than 1000 nM.

Turning to `C=CC(=O)Nc1cc(Nc2ncc(Br)c(Nc3ccc4ccn(C)c4c3)n2)ccc1N1CCN(C)CC1`, the IC50 is 200 nM in assay [4] and 190 nM in assay [5].

In the case of `CN1CCN(c2ccc(Nc3ncc(Br)c(Nc4ccc5ccn(C)c5c4)n3)cc2)CC1`, the Ratio IC50 in assay [6] was 62. Further, the IC50 in assay [2] was 21 nM; in assay [3], 1300 nM.
